The source of these data is BindingDB's records for doi:10.1021/jm970730q (Tulane University School of Medicine, 1998).

Positions of bridges follow the written chain, without caps; N, C: chain ends. Non-standard residues stand in square brackets, D forms with d. Residues, ends and D or L forms follow the SMILES beside them. Dip = N[C@H](C(=O)O)C(c1ccccc1)c1ccccc1; 2Nal = N[C@@H](Cc1ccc2ccccc2c1)C(=O)O; 3Pal = N[C@@H](Cc1cccnc1)C(=O)O

The target of assay [1] is Somatostatin receptor type 4 (Homo sapiens, UniProt P31391). Description: Binding affinity towards cloned human somatostatin 4 (hsst) receptor.
Chain of Somatostatin receptor type 4 (P31391 whole entry): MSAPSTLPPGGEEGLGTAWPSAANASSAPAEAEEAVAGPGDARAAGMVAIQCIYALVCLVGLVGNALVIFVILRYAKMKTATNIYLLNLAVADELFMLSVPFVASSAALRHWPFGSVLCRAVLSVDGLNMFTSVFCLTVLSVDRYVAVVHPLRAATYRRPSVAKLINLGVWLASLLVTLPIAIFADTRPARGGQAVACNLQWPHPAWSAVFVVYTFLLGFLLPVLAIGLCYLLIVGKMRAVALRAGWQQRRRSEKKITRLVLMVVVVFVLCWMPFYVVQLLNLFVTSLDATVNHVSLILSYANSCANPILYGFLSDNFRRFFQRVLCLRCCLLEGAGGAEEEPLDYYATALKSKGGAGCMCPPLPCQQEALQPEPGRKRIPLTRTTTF
The target in assay [2] is Somatostatin receptor type 1 (Homo sapiens, UniProt P30872). Kind of assay: Binding affinity towards cloned human somatostatin 1 (hsst) receptor. A digest of the protocol: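 Membranes from CHO-K1 cells stably transfected with the human receptor subtype (calcium phosphate transfection, G418 selection), homogenised and washed in Tris-HCl. Separated by filtration on PEI-soaked GF/C filters; nonspecific binding with 1.0 µM SRIF.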
Chain of Somatostatin receptor type 1 (P30872 whole entry): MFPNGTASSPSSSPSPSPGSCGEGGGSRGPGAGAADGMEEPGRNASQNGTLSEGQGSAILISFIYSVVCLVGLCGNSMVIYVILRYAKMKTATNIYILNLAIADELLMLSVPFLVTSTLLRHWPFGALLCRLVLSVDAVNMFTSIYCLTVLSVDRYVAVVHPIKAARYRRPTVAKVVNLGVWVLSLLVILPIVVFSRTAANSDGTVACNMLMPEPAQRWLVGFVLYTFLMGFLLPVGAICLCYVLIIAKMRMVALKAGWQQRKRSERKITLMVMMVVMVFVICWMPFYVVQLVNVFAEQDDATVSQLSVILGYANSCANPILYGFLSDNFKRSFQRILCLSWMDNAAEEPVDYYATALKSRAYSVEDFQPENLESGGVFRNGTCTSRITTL

As a reminder, the IC50 is the concentration that gives 50% inhibition. In assay [1], `CC(C)[C@@H]1NC(=O)[C@H](CCCCN)NC(=O)[C@@H](Cc2c[nH]c3ccccc23)NC(=O)[C@H](Cc2c[nH]cn2)NC(=O)[C@H](NC(=O)[C@@H](N)C(c2ccccc2)c2ccccc2)CSSC[C@@H](C(=O)N[C@@H](Cc2ccc3ccccc3c2)C(N)=O)NC1=O` [H-Dip-cyclo[DCys-His-DTrp-Lys-Val-Cys]-Nal-NH2] (H-[Dip][dC]H[dW]KVC[2Nal]-NH2; disulfide 2-7) yielded an IC50 of 1000 nM.

For the compound `CC(C)[C@@H]1NC(=O)[C@H](CCCCN)NC(=O)[C@@H](Cc2c[nH]c3ccccc23)NC(=O)[C@H](Cc2cccnc2)NC(=O)[C@H](NC(=O)[C@@H](N)C(c2ccccc2)c2ccccc2)CSSC[C@@H](C(=O)N[C@H](C(N)=O)C(c2ccccc2)c2ccccc2)NC1=O` [H-Dip-cyclo[DCys-Pal-DTrp-Lys-Val-Cys]-Dip-NH2] (H-[Dip][dC][3Pal][dW]KVC[Dip]-NH2; disulfide 2-7), the IC50 in assay [2] and in assay [1] was 1000 nM each time. In assay [2], `CC(C)[C@@H]1NC(=O)[C@H](CCCCN)NC(=O)[C@@H](Cc2c[nH]c3ccccc23)NC(=O)[C@H](Cc2c[nH]cn2)NC(=O)[C@H](NC(=O)[C@@H](N)C(c2ccccc2)c2ccccc2)CSSC[C@@H](C(=O)N[C@H](C(N)=O)C(c2ccccc2)c2ccccc2)NC1=O` [H-Dip-cyclo[DCys-His-DTrp-Lys-Val-Cys]-Dip-NH2] (H-[Dip][dC]H[dW]KVC[Dip]-NH2; disulfide 2-7) came in with an IC50 of 1000 nM.
